Assay outcomes deposited in PubChem BioAssay by The Scripps Research Institute Molecular Screening Center.
Sampled rows, rich in hits. Any-hit rate of the full collection: about 1.8%.
Tn7 DDE FP: DD(E)-Tn7 binding inhibition, primary FP screen. P02675. FP displacement of FITC-Tn7 peptide from fibrin DD(E); 0% = median of compound wells per plate. inhibition, % at 8.3 µM. hit rate 0.13% among 370,000;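 active = inhibition above the mean of compounds falling within the control limits plus 3 SD of them, cut at about 14% in these data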;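 also: 0% = plate median of compound wells and 100% = 10 µM Aha-Tn7 peptide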
Target sequence (P02675 whole entry, looked up): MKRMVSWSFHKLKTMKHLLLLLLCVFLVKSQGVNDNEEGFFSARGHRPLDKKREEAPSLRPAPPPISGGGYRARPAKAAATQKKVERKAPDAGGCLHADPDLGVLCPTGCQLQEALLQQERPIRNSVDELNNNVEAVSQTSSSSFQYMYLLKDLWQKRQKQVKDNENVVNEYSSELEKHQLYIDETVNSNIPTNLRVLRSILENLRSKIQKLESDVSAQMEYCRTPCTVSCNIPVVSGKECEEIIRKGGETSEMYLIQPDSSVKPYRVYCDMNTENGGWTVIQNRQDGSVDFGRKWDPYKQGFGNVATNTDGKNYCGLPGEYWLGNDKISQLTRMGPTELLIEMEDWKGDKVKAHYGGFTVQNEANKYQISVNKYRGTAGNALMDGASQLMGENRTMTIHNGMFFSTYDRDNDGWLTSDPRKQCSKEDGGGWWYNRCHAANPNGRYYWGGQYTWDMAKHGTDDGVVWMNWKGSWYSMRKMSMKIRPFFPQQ
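System: human fibrin DD(E); quantity: Fibrin-DD(E) at 2 µM final; also added: fluorescent Tn7 probe at 0.1 µM; compound dosing: single nominal test concentration of 8.3 µM per compound; schedule: 10 min preincubation, 3 h with tracer, room temperature; detection: fluorescence polarization of the labelled Tn7 tracer; repeats: one replicate per compound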
TCR-CD3 inh: inhibitors of human TCR-CD3 interaction | inhibition, % at 9.4 µM | hit rate 0.37% among 360,000 | TAMRA-labeled TCR probe fluorescence, biochemical; in the data active = inhibition above about 19%;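 also: recombinant mutant TCR 2C K166C tagged with TAMRA read by polarization; 0% = receptor in buffer alone and 100% = receptor with positive control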
ABHD4 inh: inhibitors of mouse ABHD4. hit rate 0.54% among 370,000. Q8VD66. AID 720543. purified mABHD4, FP-Rh probe fluorescence polarization. inhibition, % at 8.92 µM;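 active = inhibition exceeding the mean over every tested compound plus 3 SD, cut at about 30% in these data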;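 also: 0% = plate median of compound wells and 100% = S159A mutant with DMSO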
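Test system: mABHD4 protein | Buffer or medium: HEPES pH 7.0 buffer, 150 mM NaCl, 0.01% Pluronic F-127 | Probe or stimulus: FP-Rh fluorescent activity-based probe, added after compound pre-incubation | Timing: Pre-incubation 45 min, probe exposure 60 min, at 25 °C | Technique: Fluorescence polarization, excitation 525 nm, emission 598 nm, BODIPY TMR filters | Repeats: Single well per compound (singlicate)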
DDE Tn6 FP inh: inhibitors of Tn6 peptide binding to human fibrin DD(E); P02675; hit rate 0.21% among 370,000; inhibition, % at 8.3 µM; Fibrin DD(E) TRITC-Tn6 fluorescence polarization displacement;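 active = inhibition above a per-campaign cutoff: mean of compounds within control limits plus 3 SD, cut at about 15% in these data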;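 also: 0% = median of all compound wells on the plate and 100% = blocking peptide control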
SIAE inh: human SIAE inhibition, primary screen. hit rate 0.69% among 370,000. Q9HAT2. SIAE FP-Rh probe binding, fluorescence polarization. inhibition, % at 9.66 µM;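 active = inhibition above a cutoff: mean of compounds within the control limits plus 3 SD of those, cut at about 17% in these data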;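 also: 0% = plate median of compound wells and 100% = probe without SIAE protein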
HTRA1 inhibitor: inhibitors of human serine peptidase HTRA1; Q92743; recombinant HTRA1, FP-rhodamine activity-based probe, fluorescence polarization; inhibition, % at 5.96 µM; hit rate 0.5% among 340,000; in the data active = inhibition above about 36%;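 also: 0% = enzyme with DMSO and 100% = wells lacking enzyme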
HTRA1 inh conf: confirmation of human HTRA1 inhibitors; shares compounds with HTRA1 inhibitor; recombinant HTRA1, FP-rhodamine activity-based probe, fluorescence polarization; inhibition, % at 5.96 µM; hit rate 66% among 1,600;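 active = mean inhibition over three repeats above a set limit taken from the earlier primary screen, cut at about 37% in these data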;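 also: 0% = HTRA1 with DMSO and 100% = wells lacking HTRA1; inhibitors block probe binding so polarization drops and inhibition rises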
mABHD4 conf: ABHD4 (mouse) inhibition, FP confirmation; purified mABHD4, FP-Rh probe fluorescence polarization; inhibition, % at 8.92 µM; shares compounds with ABHD4 inh; hit rate 55% among 1,800;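 active = mean inhibition across replicates above the hit cutoff set in the primary screen, cut at about 30% in these data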;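 also: 0% = wild-type ABHD4 with DMSO and 100% = catalytically dead S159A mutant with DMSO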
Starred values were filed as active, the others as inactive.

Screening CCOC(=O)c1c2c(n(Cc3ccccc3)c1C)C(=O)C(=O)c1ccccc1-2 returned Tn7 DDE FP 10, TCR-CD3 inh 10, ABHD4 inh 39*, DDE Tn6 FP inh -4, SIAE inh 13, HTRA1 inhibitor 46*, HTRA1 inh conf 43* and mABHD4 conf 54*.
Screening CCOc1ccc(/C=N/NC(=O)c2nnn(-c3nonc3N)c2-c2ccc(OCC)cc2)cc1 returned Tn7 DDE FP 1, TCR-CD3 inh 6, ABHD4 inh 0, DDE Tn6 FP inh 8, SIAE inh -4 and HTRA1 inhibitor -13.
Screening CC(C(=O)N1CCCCC1)N1C(=O)c2ccccc2C1=O (stereo not drawn) returned Tn7 DDE FP 9, TCR-CD3 inh -1, ABHD4 inh 2, DDE Tn6 FP inh -4, SIAE inh 3 and HTRA1 inhibitor 2.
For CC(=O)N1CCN(c2ccc(NCc3cccc4ccccc34)cc2)CC1 the results were Tn7 DDE FP -8, TCR-CD3 inh 3, ABHD4 inh 30*, DDE Tn6 FP inh 0, SIAE inh 10, HTRA1 inhibitor 37*, HTRA1 inh conf 26 and mABHD4 conf 8.
Screening CC1CCN(C2=C(NS(=O)(=O)c3ccc(Br)cc3)C(=O)c3ccccc3C2=O)CC1 returned Tn7 DDE FP 0, TCR-CD3 inh -2, ABHD4 inh 41*, DDE Tn6 FP inh 3, SIAE inh 8, HTRA1 inhibitor 36*, HTRA1 inh conf 86* and mABHD4 conf 65*.
CCCC(=Nc1ccccc1)C1=C(O)C(C(=O)OC)C(C)(C)CC1=O (stereo not drawn) was read as Tn7 DDE FP 4, TCR-CD3 inh 3, ABHD4 inh 6, DDE Tn6 FP inh 3, SIAE inh 0 and HTRA1 inhibitor 5.
`CC(=O)c1sc(N/N=C\c2c(O)ccc3ccccc23)nc1C` gave Tn7 DDE FP -13, TCR-CD3 inh 7, ABHD4 inh 31*, DDE Tn6 FP inh 0, SIAE inh 14, HTRA1 inhibitor 39*, HTRA1 inh conf 44* and mABHD4 conf 28.
For CCCC/C=C1/[C@H](c2ccccc2)N(C)C2=N[C@H](c3ccccc3)CC(=O)N21 the results were Tn7 DDE FP 4, ABHD4 inh -1, DDE Tn6 FP inh 4 and SIAE inh -1.
`CC(C)c1cc2c(c(O)c1O)[C@@]13CCCC(C)(C)C1CC2OC3=O` (stereo partly drawn) gave Tn7 DDE FP 0, TCR-CD3 inh -3, ABHD4 inh 31*, DDE Tn6 FP inh -3, SIAE inh 20*, HTRA1 inhibitor 48*, HTRA1 inh conf 18 and mABHD4 conf 26.
Screening Cc1ccc(C(=O)OCC(=O)Nc2ccccc2)cc1NC(=O)c1ccco1 returned Tn7 DDE FP 3, TCR-CD3 inh -3, ABHD4 inh -2, DDE Tn6 FP inh -3, SIAE inh 1 and HTRA1 inhibitor -10.
For CCOc1ccc(-n2c(SCC(=O)Nc3ccc(OCc4ccccc4)cc3)nnc2-c2ccc(Cl)cc2)cc1 the results were Tn7 DDE FP -3, ABHD4 inh 1, DDE Tn6 FP inh -8 and SIAE inh 6.
Screening CCCCCCCCNS(=O)(=O)/C=C/c1ccc(OC)cc1CNC(=O)OC(C)(C)C returned Tn7 DDE FP -3, ABHD4 inh -11, DDE Tn6 FP inh 6 and SIAE inh -2.
Oc1ccccc1CNc1cccc2cccnc12 was read as Tn7 DDE FP 2, TCR-CD3 inh -8, ABHD4 inh 47*, DDE Tn6 FP inh 10, SIAE inh 15, HTRA1 inhibitor 39*, HTRA1 inh conf 5 and mABHD4 conf -11.
